According to ChEMBL document CHEMBL1142126, “Triterpenoid pyrazines and benzopyrazines with cytotoxic activity” (J Nat Prod, 2007):

Assays:
[1] = system: HT-29; test: Cytotoxicity against human HT29 cells after 72 hrs by MTT assay; type: cell-based; details: HT-29, 72 h
How it was run: (§1)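 Cells seeded at 2500-30 000 per well depending on growth characteristics, preincubated 24 h at 37 °C, 5% CO2. Compounds dissolved in 10% DMSO, added as four-fold dilutions, quadruplicate. 72 h exposure at 37 °C, 5% CO2, 100% humidity. MTT added for 1-4 h, formazan dissolved in 10% aqueous SDS (pH 5.5) overnight at 37 °C, OD 540 nm. Survival relative to control wells; TCS50 taken from dose-response curves.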

[2] = Cytotoxicity against human U87-Mg cells after 72 hrs by MTT assay; type: cell-based, U-87MG ATCC; details: U-87 MG; how it was run: as §1
[3] = system: CCRF-CEM; test: Cytotoxicity against daunorubicin-resistant CEM-DNR-bulk cells after 72 hrs by MTT assay; type: cell-based; details: Homo sapiens; how it was run: as §1
[4] = Cytotoxicity against human Pgp-positive multidrug-resistant K562-tax cells after 72 hrs by MTT assay; type: ADME, cell-based; how it was run: as §1
[5] = system: CCRF-CEM; test: Cytotoxicity against human CEM cells after 72 hrs by MTT assay; type: cell-based; how it was run: as §1
[6] = system: A549; test: Cytotoxicity against human A549 cells after 72 hrs by MTT assay; type: cell-based; details: A549, 72 h; how it was run: as §1
[7] = system: SK-MEL-2; test: Cytotoxicity against human SK-MEL-2 cells after 72 hrs by MTT assay; type: cell-based; details: SK-MEL-2, 72 h
How it was run: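 Cells seeded at 2500–30 000/well by growth characteristics, preincubated 24 h at 37 °C, 5% CO2; four-fold dilutions of compound (dissolved in 10% DMSO) added, 72 h exposure at 37 °C, 5% CO2, 100% humidity; quadruplicate. MTT 1–4 h, formazan dissolved in 10% SDS (pH 5.5) overnight, OD 540 nm; survival vs control wells, TCS50 from dose–response curves.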

[8] = system: K562; test: Cytotoxicity against human K562 cells after 72 hrs by MTT assay; type: cell-based; details: K562, 72 h; how it was run: as §1
[9] = system: PC-3; test: Cytotoxicity against human PC3 cells after 72 hrs by MTT assay; type: cell-based; details: PC-3, 72 h; how it was run: as §1
[10] = Cytotoxicity against B2-4 cells after 72 hrs by MTT assay; type: cell-based; details: Homo sapiens, B2-4, 72 h; how it was run: as §1

SMILES | IC50 [1] [µM] | IC50 [4] [µM] | IC50 [5] [µM] | IC50 [6] [µM] | IC50 [8] [µM] | IC50 [9] [µM] | further results
COC(=O)[C@@]12CC[C@]3(C)[C@H](CC[C@@H]4[C@@]5(C)CC[C@H](OC(C)=O)C(C)(C)[C@@H]5CC[C@]43C)C1=C(C(C)C)C(=O)C2=O | 7 | 9 | 16 | 13 | 6 | 14 | IC50 [2]: 74 µM; IC50 [3]: 5 µM; IC50 [7]: 14 µM
CC1(C)CC[C@]23CC[C@]4(C)[C@H](CC[C@@H]5[C@@]6(C)Cc7nccnc7C(C)(C)[C@@H]6CC[C@]54C)[C@H]2[C@H]1OC3 |  |  | 250 |  |  |  | 
CC(=O)OC1CC[C@]2(C)[C@H]3CC[C@H]4C5=C(CC[C@@]4(C)[C@]3(C)CC[C@H]2C1(C)C)c1nccnc1[C@H]5C(C)C (some centres not stated) |  |  | 244 |  |  |  | 
CC(C)C1=C2CC[C@]3(C)[C@H](CC[C@@H]4[C@H]5[C@H]6O[C@@]5(CCC6(C)C)CC[C@]43C)[C@@]2(C)C(=O)C1=O |  |  | 250 |  |  |  | 
C=C(C)[C@@H]1CC[C@]2(C(=O)OC)CC[C@]3(C)[C@H](CC[C@@H]4[C@@]5(C)Cc6nccnc6C(C)(C)[C@@H]5CC[C@]43C)[C@@H]12 |  |  | 250 |  |  |  | 
CC(=O)OC[C@@]12CC[C@]3(C)[C@H](CC[C@@H]4[C@@]5(C)CCC(OC(C)=O)C(C)(C)[C@@H]5CC[C@]43C)C1=C(C(C)C)c1nccnc12 (some centres not stated) |  |  | 215 |  |  |  | 
C=C(C)[C@@H]1CC[C@]2(CO)CC[C@]3(C)[C@H](CC[C@@H]4[C@@]5(C)Cc6nc7ccccc7nc6C(C)(C)[C@@H]5CC[C@]43C)[C@@H]12 |  |  | 178 |  |  |  | 
CC(C)[C@@H]1CC[C@]2(CO)CC[C@]3(C)[C@H](CC[C@@H]4[C@@]5(C)Cc6nc7ccccc7nc6C(C)(C)[C@@H]5CC[C@]43C)[C@@H]12 |  |  | 35 |  |  |  | 
COC(=O)[C@]12CC[C@@H](C(C)C)[C@@H]1[C@H]1CC[C@@H]3[C@@]4(C)Cc5nccnc5C(C)(C)[C@@H]4CC[C@@]3(C)[C@]1(C)CC2 | 164 | 91 | 151 | 220 | 201 | 227 | IC50 [2]: 231 µM; IC50 [3]: 235 µM; IC50 [10]: 94 µM
C=C(C)[C@@H]1CC[C@]2(C(=O)O)CC[C@]3(C)[C@H](CC[C@@H]4[C@@]5(C)Cc6nc7ccccc7nc6C(C)(C)[C@@H]5CC[C@]43C)[C@@H]12 | 96 | 118 | 42 | 48 | 86 | 64 | IC50 [7]: 192 µM
CC(C)[C@@H]1CC[C@]2(C(=O)O)CC[C@]3(C)[C@H](CC[C@@H]4[C@@]5(C)Cc6nc7ccccc7nc6C(C)(C)[C@@H]5CC[C@]43C)[C@@H]12 | 123 | 117 | 124 | 122 | 113 | 103 | IC50 [2]: 148 µM; IC50 [3]: 198 µM; IC50 [10]: 99 µM
C=C(C)[C@@H]1CC[C@]2(CO)CC[C@]3(C)[C@H](CC[C@@H]4[C@@]5(C)Cc6nccnc6C(C)(C)[C@@H]5CC[C@]43C)[C@@H]12 |  |  | 101 |  |  |  | 
CC(C)[C@@H]1CC[C@]2(CO)CC[C@]3(C)[C@H](CC[C@@H]4[C@@]5(C)Cc6nccnc6C(C)(C)[C@@H]5CC[C@]43C)[C@@H]12 |  |  | 74 |  |  |  | 
C=C(C)[C@@H]1CC[C@]2(C(=O)OCOC(=O)C(C)(C)C)CC[C@]3(C)[C@H](CC[C@@H]4[C@@]5(C)Cc6nccnc6C(C)(C)[C@@H]5CC[C@]43C)[C@@H]12 | 250 | 149 | 232 | 51 | 100 | 250 | IC50 [7]: 250 µM
CC(=O)OC[C@@]12CC[C@]3(C)[C@H](CC[C@@H]4[C@@]5(C)CC[C@H](OC(C)=O)C(C)(C)[C@@H]5CC[C@]43C)C1=C(C(C)C)C(=O)C2=O | 250 | 250 | 250 | 103 | 250 | 208 | IC50 [7]: 170 µM
CC(C)C1=C2CC[C@]3(C)[C@H](CC[C@H]4C5[C@H]6O[C@@]5(CCC6(C)C)CC[C@]43C)[C@@]2(C)c2nccnc21 (some centres not stated) |  |  | 250 |  |  |  | 
CC(C)C1=C2CC[C@]3(C)[C@H](CC[C@@H]4[C@H]5[C@H]6O[C@@]5(CCC6(C)C)CC[C@]43C)[C@@]2(C)c2nc3ccccc3nc21 |  |  | 250 |  |  |  | 

SMILES | IC50 [1] [µM] | IC50 [4] [µM] | IC50 [5] [µM] | IC50 [6] [µM] | IC50 [8] [µM] | IC50 [9] [µM] | further results
COC(=O)[C@]12CC[C@@H](C(C)C)[C@@H]1[C@H]1CC[C@@H]3[C@@]4(C)Cc5nc6ccccc6nc5C(C)(C)[C@@H]4CC[C@@]3(C)[C@]1(C)CC2 |  |  | 250 |  |  |  | 
CC1(C)CC[C@]23CC[C@]4(C)[C@H](CC[C@@H]5[C@@]6(C)Cc7nc8ccccc8nc7C(C)(C)[C@@H]6CC[C@]54C)[C@H]2[C@H]1OC3 |  |  | 250 |  |  |  | 
C=C(C)[C@@H]1CC[C@]2(C(=O)OCOC(C)=O)CC[C@]3(C)[C@H](CC[C@@H]4[C@@]5(C)Cc6nccnc6C(C)(C)[C@@H]5CC[C@]43C)[C@@H]12 | 77 | 35 | 12 | 1 | 2 | 35 | IC50 [7]: 69 µM
COC(=O)[C@@]12CC[C@]3(C)[C@@H](CC[C@@H]4[C@@]5(C)CCC(OC(C)=O)C(C)(C)[C@@H]5CC[C@]43C)C1=C(C(C)C)c1nccnc12 (some centres not stated) |  |  | 250 |  |  |  | 
COC(=O)[C@@]12CC[C@]3(C)[C@H](CC[C@@H]4[C@@]5(C)CCC(OC(C)=O)C(C)(C)[C@@H]5CC[C@]43C)C1=C(C(C)C)c1nc3ccccc3nc12 (some centres not stated) |  |  | 192 |  |  |  | 
C=C(C)[C@@H]1CC[C@]2(C(=O)OC)CC[C@]3(C)[C@H](CC[C@@H]4[C@@]5(C)Cc6nc7ccccc7nc6C(C)(C)[C@@H]5CC[C@]43C)[C@@H]12 | 250 | 250 | 250 | 250 | 245 | 250 | IC50 [2]: 250 µM; IC50 [3]: 250 µM; IC50 [10]: 47 µM
CC(=O)OC[C@@]12CC[C@]3(C)[C@@H](CC[C@@H]4[C@@]5(C)CCC(OC(C)=O)C(C)(C)[C@@H]5CC[C@]43C)C1=C(C(C)C)c1nc3ccccc3nc12 (some centres not stated) | 229 | 234 | 106 | 101 | 70 | 233 | IC50 [7]: 231 µM
CC1(C)CC[C@]23CC[C@]4(C)[C@H](CC[C@@H]5[C@@]6(C)CC[C@H](O)C(C)(C)[C@@H]6CC[C@]54C)[C@H]2[C@H]1OC3 [ALLOBETULIN] |  |  | 250 |  |  |  | 
CC1(C)CC[C@]23CC[C@]4(C)[C@H](CC[C@@H]5[C@@]6(C)CCC(=O)C(C)(C)[C@@H]6CC[C@]54C)[C@H]2[C@H]1O3 [ALLOBETULONE] |  |  | 250 |  |  |  | 
C=C(C)[C@@H]1CC[C@]2(C(=O)O)CC[C@]3(C)[C@H](CC[C@@H]4[C@@]5(C)CC[C@H](O)C(C)(C)[C@@H]5CC[C@]43C)[C@@H]12 [BETULINIC ACID] |  |  | 30 |  |  |  | 
C=C(C)[C@@H]1CC[C@]2(CO)CC[C@]3(C)[C@H](CC[C@@H]4[C@@]5(C)CC[C@H](O)C(C)(C)[C@@H]5CC[C@]43C)[C@@H]12 [BETULIN] |  |  | 250 |  |  |  | 
C=C(C)[C@@H]1CC[C@]2(C(=O)O)CC[C@]3(C)[C@H](CC[C@@H]4[C@@]5(C)CCC(=O)C(C)(C)[C@@H]5CC[C@]43C)[C@@H]12 [BETUNOLIC ACID] | 17 | 17 | 20 | 15 | 6 | 15 | IC50 [2]: 159 µM; IC50 [7]: 26 µM
CC(C)[C@@H]1CC[C@]2(C(=O)O)CC[C@]3(C)C(CCC4[C@@]5(C)CC[C@H](O)C(C)(C)C5CC[C@]43C)C12 (some centres not stated) [DIHYDROBETULINIC ACID] |  |  | 7 |  |  |  | 
CC(C)[C@@H]1CC[C@]2(C(=O)O)CC[C@]3(C)[C@H](CC[C@@H]4[C@@]5(C)CCC(=O)C(C)(C)[C@@H]5CC[C@]43C)[C@@H]12 [DIHYDROBETULONIC ACID] |  |  | 2 |  |  |  | 
C=C(C)[C@@H]1CC[C@]2(C(=O)OC)CC[C@]3(C)[C@H](CC[C@@H]4[C@@]5(C)CCC(=O)C(C)(C)[C@@H]5CC[C@]43C)[C@@H]12 [METHYL BETULONATE] |  |  | 250 |  |  |  | 
COC(=O)[C@]12CC[C@@H](C(C)C)[C@@H]1[C@H]1CC[C@@H]3[C@@]4(C)CCC(=O)C(C)(C)[C@@H]4CC[C@@]3(C)[C@]1(C)CC2 [METHYL DIHYDROBETULONATE] |  |  | 173 |  |  |  | 
